Reference: ChEMBL document CHEMBL1125934, “Targeting 5'-deoxy-5'-(methylthio)adenosine phosphorylase by 5'-haloalkyl analogues of 5'-deoxy-5'-(methylthio)adenosine” (J Med Chem, 1991)

T1: S-methyl-5'-thioadenosine phosphorylase (Mus musculus) (UniProt Q9CQ65)
T1 sequence (whole entry): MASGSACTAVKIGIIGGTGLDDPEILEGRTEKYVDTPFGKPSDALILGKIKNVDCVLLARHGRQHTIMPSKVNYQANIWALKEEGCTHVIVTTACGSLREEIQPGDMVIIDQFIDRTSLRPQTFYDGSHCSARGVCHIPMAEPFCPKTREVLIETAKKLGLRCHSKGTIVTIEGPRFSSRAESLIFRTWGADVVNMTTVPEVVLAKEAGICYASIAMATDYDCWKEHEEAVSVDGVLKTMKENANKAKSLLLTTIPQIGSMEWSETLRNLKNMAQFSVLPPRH

T2: S-methyl-5'-thioadenosine phosphorylase (Mus musculus, UniProt Q9CQ65)
T2 sequence (Q9CQ65 whole entry): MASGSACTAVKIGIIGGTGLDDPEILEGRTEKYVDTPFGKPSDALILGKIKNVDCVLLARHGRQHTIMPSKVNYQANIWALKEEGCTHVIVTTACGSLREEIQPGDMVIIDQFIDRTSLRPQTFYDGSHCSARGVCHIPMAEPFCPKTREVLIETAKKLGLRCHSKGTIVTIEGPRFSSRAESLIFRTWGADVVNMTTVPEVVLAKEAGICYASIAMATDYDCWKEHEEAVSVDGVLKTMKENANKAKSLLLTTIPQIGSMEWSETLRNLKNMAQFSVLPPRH


What was measured:
[1] = molecular target: T1, S-methyl-5'-thioadenosine phosphorylase (Mus musculus); experiment: The ability to act as substrates for MTA phosphorylase activity was determined by using a mouse liver enzyme preparation; format: functional, tissue-based; design: concentration or dose not given beside the values
How it was run: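 Mouse liver MTA phosphorylase preparation, spectrophotometric assay. The analogue was used as substrate and the absorbance change at λ 305 was read after a 10-min incubation. Activity is expressed relative to MTA as control substrate. Duplicate samples, agreeing within 15%.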

CCRF-CEM = experiment: The concentration required to inhibit cell growth by 50% was measured on human CCRF-CEM cells (96h after exposure); format: functional, cell-based
How it was run: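 CCRF-CEM cells grown in 10% horse serum, seeded at 0.3×10^5 cells/mL. Compounds were freshly dissolved in DMSO, diluted in serum-free medium, and tested at 0.1-1000 µM for 96 h (about 4 doublings). Cells were counted by Coulter counter and the concentration giving 50% growth inhibition determined.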

L5178Y [2] = experiment: Effect of compound on putrescine(PUT) polyamine pool in L5178Y murine leukemia cells expressed in terms of nmol/10e6 cells; format: functional, Mus musculus
L5178Y [3] = experiment: Effect of compound on spermidine(SPD) polyamine pool in L5178Y murine leukemia cells expressed in terms of nmol/10e6 cells; format: functional, Mus musculus
L5178Y [4] = experiment: Effect of compound on spermine(SPM) polyamine pool in L5178Y murine leukemia cells expressed in terms of nmol/10e6 cells; format: functional, Mus musculus
L5178Y [5] = experiment: The concentration required to inhibit cell growth by 50% was measured on L5178Y Leukemic cell line of mouse(48h after exposure); format: functional, cell-based
How it was run: (§1)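 Suspension cultures in RPMI 1640 with 10% Nu Serum, seeded at 0.3×10^5 cells/mL. Compounds were dissolved fresh in DMSO, diluted in serum-free medium, and tested at 0.1-1000 µM for 48 h (about 4 doublings). Cells were counted by Coulter counter and the 50% growth-inhibitory concentration determined.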

L1210 [6] = experiment: The concentration required to inhibit cell growth by 50% was measured on L1210 Leukemic cell line of mouse(48h after exposure); format: functional, cell-based; details: L1210, 48 h; how it was run: as §1
L1210 [7] = experiment: Effect of compound on spermidine(SPD) polyamine pool in L1210 murine leukemia cells expressed in terms of nmol/10e6 cells; format: functional, Mus musculus
L1210 [8] = experiment: Effect of compound on spermine(SPM) polyamine pool in L1210 murine leukemia cells expressed in terms of nmol/10e6 cells; format: functional, Mus musculus
L1210 [9] = experiment: Effect of compound on putrescine(PUT) polyamine pool in L1210 murine leukemia cells expressed in terms of nmol/10e6 cells; format: functional, Mus musculus
MOLT-4 = experiment: The concentration required to inhibit cell growth by 50% was measured on human MOLT-4 cells (96h after exposure); format: functional, cell-based; details: MOLT-4, 96 h
How it was run: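 MOLT-4 suspension culture in RPMI 1640 with 10% Nu Serum, seeded at 0.3×10^5 cells/mL. Compounds were freshly dissolved in DMSO, diluted in serum-free medium, and tested at 0.1-1000 µM for 96 h (about 4 doublings). Cells were counted electronically (Coulter) and the 50% growth-inhibitory concentration determined.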

[10] = molecular target: Adenosylhomocysteinase (Bos taurus) (UniProt Q3MHL4); experiment: Percentage enzyme activity remaining was measured by the inhibition S-adenosyl-L-homocysteine hydrolase from bovine liver at 0.01 uM
L5178Y [11] = experiment: Effect of compound on putrescine(PUT) polyamine pool in L5178Y murine leukemia cells expressed as nmol/10e6 cells; format: functional, Mus musculus
[12] = molecular target: T2, S-methyl-5'-thioadenosine phosphorylase; experiment: The inhibitory constant(Ki) for MTA phosphorylase activity was determined by using a mouse liver enzyme preparation
How it was run: (§2)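 Mouse liver MTA phosphorylase preparation. Conversion of [methyl-³H]MTA to [methyl-³H]MTRP was measured in the presence of analogue. Ki was derived from Lineweaver-Burk plots. Duplicate samples, agreeing within 15%.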

[13] = compound: CSC[C@H]1O[C@@H](n2cnc3c(N)ncnc32)[C@H](O)[C@@H]1O; experiment: The inhibitory constant for MTA phosphorylase activity was determined by using a mouse liver enzyme preparation; format: functional, tissue-based; how it was run: as §2

Sequence of Adenosylhomocysteinase (Bos taurus) (Q3MHL4 whole entry, looked up): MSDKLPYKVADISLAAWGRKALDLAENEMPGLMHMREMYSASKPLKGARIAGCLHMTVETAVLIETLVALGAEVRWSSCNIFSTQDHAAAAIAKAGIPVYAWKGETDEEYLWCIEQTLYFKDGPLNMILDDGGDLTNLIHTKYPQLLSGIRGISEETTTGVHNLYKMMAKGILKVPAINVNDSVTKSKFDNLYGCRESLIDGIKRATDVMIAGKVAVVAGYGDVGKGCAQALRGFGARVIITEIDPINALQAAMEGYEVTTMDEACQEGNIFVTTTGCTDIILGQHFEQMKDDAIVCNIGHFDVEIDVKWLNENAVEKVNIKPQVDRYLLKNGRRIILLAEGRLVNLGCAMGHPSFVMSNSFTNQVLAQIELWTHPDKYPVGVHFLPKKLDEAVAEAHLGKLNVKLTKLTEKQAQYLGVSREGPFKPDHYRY

Row | Control [1] [%] | IC50 (CCRF-CEM) [µM] | IC50 (L1210 [6]) [µM] | IC50 (MOLT-4) [µM] | Activity [10] [%] | Ki [12] [µM] | Molecule | Activity (L5178Y [2]) [nmol/10e6 cells] | Activity (L5178Y [3]) | Activity (L5178Y [4]) | IC50 (L5178Y [5]) [µM] | Activity (L1210 [7]) | Activity (L1210 [8]) | Activity (L1210 [9]) | Activity (L5178Y [11]) | Km [13] [µM]
1 | 64 | 75 | 150 | 10 | 102 |  | Nc1ncnc2c1ncn2C1O[C@H](CSCCF)[C@@H](O)[C@H]1O (some centres not stated) | 0.27 | 1.55 | 1.43 | 60 | 1.95 | 0.86 | 0.56 |  | 
2 | 100 | 150 | 850 | 11 | 101 |  | CSC[C@H]1O[C@@H](n2cnc3c(N)ncnc32)[C@H](O)[C@@H]1O [METHYLTHIOADENOSINE] |  | 2.79 | 0.43 | 200 | 1.22 | 0.19 | 1.93 | 1.85 | 
3 | 66 | 160 | 600 | 25 | 97 | 4 | Nc1ncnc2c1ncn2C1O[C@H](CSCCCF)[C@@H](O)[C@H]1O (some centres not stated) | 0.36 | 1.79 | 1.07 | 600 | 0.99 | 0.44 | 0.34 |  | 
4 | 34 | 100 | 1000 | 40 |  |  | Nc1ncnc2c1ncn2C1O[C@H](CSCCO)[C@@H](O)[C@H]1O (some centres not stated) | 0.66 | 1.9 | 1.5 | 500 | 1.17 | 0.58 | 0.75 |  | 
5 | 102 | 160 | 1000 | 45 | 100 | 1.7 | CCCSC[C@H]1OC(n2cnc3c(N)ncnc32)[C@H](O)[C@@H]1O (some centres not stated) | 0.25 | 1.18 | 1 | 500 | 0.57 | 0.41 | 0.26 |  | 
6 | 95 | 200 | 800 | 20 | 99 | 1.9 | CCSC[C@H]1OC(n2cnc3c(N)ncnc32)[C@H](O)[C@@H]1O (some centres not stated) | 0.69 | 1.75 | 1.29 | 250 | 1.01 | 0.54 | 0.77 |  | 
7 |  |  |  |  |  |  | S-methyl-5'-thioadenosine phosphorylase (Mus musculus), Q9CQ65 (protein) MASGSACTAVKIGIIGGTGLDDPEILEGRTEKYVDTPFGKPSDALILGKIKNVDCVLLARHGRQHTIMPSKVNYQANIWALKEEGCTHVIVTTACGSLREEIQPGDMVIIDQFIDRTSLRPQTFYDGSHCSARGVCHIPMAEPFCPKTREVLIETAKKLGLRCHSKGTIVTIEGPRFSSRAESLIFRTWGADVVNMTTVPEVVLAKEAGICYASIAMATDYDCWKEHEEAVSVDGVLKTMKENANKAKSLLLTTIPQIGSMEWSETLRNLKNMAQFSVLPPRH |  |  |  |  |  |  |  |  | 1.3

Row | Molecule | Control [1] [%] | IC50 (CCRF-CEM) [µM] | IC50 (L1210 [6]) [µM] | IC50 (MOLT-4) [µM] | Activity [10] [%] | Ki [12] [µM] | Activity (L5178Y [2]) [nmol/10e6 cells] | Activity (L5178Y [3]) | Activity (L5178Y [4]) | IC50 (L5178Y [5]) [µM] | Activity (L1210 [7]) | Activity (L1210 [8]) | Activity (L1210 [9]) | Activity (L5178Y [11]) | Km [13] [µM]
8 | Nc1ncnc2c1ncn2C1O[C@H](CSCCCl)[C@@H](O)[C@H]1O (some centres not stated) | 35 |  |  |  |  |  |  |  |  |  |  |  |  |  | 
9 | Nc1ncnc2c1ncn2C1O[C@H](CSCCBr)[C@@H](O)[C@H]1O (some centres not stated) | 38 |  |  |  |  |  |  |  |  |  |  |  |  |  | 
